This passage reports Control and IC50 results from ChEMBL document CHEMBL1127580 (J Med Chem, 1994).

Assay [1] deals with Sodium-dependent dopamine transporter (Rattus norvegicus) (UniProt P23977). Briefly: Inhibitory effect of [3H]cocaine binding when pre incubation was conducted under ultraviolet light. Details: concentration or dose not given beside the values. The method, boiled down: (§1)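 Ligand (final 100 μM or as indicated, in DMSO or H2O) or vehicle preincubated 5 min with rat striatal membranes, either under reduced lighting or 4 in. from a UV source. […] Remaining binding expressed as percent of control.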

For assay [2], the species on record is Rattus norvegicus. Briefly: Tested for inhibition of [3H]-dopamine uptake into rat striatal synaptosomes. The format is functional. To be noted: Brain.
For assay [3], the target named is Sodium-dependent dopamine transporter (Rattus norvegicus, UniProt P23977). The assay can be described thus: Tested for inhibition of [3H]cocaine binding to rat striatal P2 membranes. Format: cell membranes, Membrane. In outline:
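Fresh rat striatal P2 membranes in 10 mM Na2HPO4/0.25 M sucrose, pH 7.4, 200 μg protein. Filtration on PEI-soaked GF/B filters.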

Assay [4] deals with Sodium-dependent dopamine transporter (Rattus norvegicus) (UniProt P23977). Briefly: Inhibitory effect of [3H]cocaine binding when pre incubation was conducted under reduced lighting. Details: concentration or dose not given beside the values. In outline: as §1
For assay [5], the species on record is Rattus norvegicus. Briefly: Tested for inhibition of [3H]dopamine uptake into rat striatal synaptosomes. Format: functional. To be noted: Brain.

Sodium-dependent dopamine transporter (Rattus norvegicus), sequence (P23977 whole entry): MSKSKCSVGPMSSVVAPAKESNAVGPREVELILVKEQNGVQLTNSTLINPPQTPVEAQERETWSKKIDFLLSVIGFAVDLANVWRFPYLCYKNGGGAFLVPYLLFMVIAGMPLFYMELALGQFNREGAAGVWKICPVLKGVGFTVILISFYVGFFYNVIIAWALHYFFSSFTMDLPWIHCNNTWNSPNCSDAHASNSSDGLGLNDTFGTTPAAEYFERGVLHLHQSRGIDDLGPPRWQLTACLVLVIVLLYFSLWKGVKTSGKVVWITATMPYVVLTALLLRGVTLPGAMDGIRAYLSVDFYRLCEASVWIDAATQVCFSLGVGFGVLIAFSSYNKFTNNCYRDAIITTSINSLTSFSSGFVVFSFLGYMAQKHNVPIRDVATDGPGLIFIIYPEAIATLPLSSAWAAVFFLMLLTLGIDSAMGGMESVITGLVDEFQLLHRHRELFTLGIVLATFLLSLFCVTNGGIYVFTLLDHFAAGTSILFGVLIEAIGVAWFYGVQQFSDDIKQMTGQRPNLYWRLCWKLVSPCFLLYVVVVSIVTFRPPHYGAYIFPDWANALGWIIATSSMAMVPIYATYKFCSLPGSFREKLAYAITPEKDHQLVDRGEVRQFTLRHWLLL
Sodium-dependent dopamine transporter, sequence (P23977 whole entry): as above

With `COC(=O)C1C(OC(=O)Nc2ccc(N=C=S)cc2)C[C@H]2CCC1N2C` (some centres undefined), the Control is 18.5% in assay [1] and 12.3% in assay [4]. Moreover, the values for the 50% inhibitory concentration (IC50) (in the assay listed under Rattus norvegicus [2]; in assay [3]) were 490 nM and 260 nM, respectively.
`COC(=O)C1C(OC(=O)Nc2cccc(N=C=S)c2)C[C@H]2CCC1N2C` (some centres undefined): the Control in assay [1] turned out to be 29.1%; in assay [4], 33.4%. The half-maximal inhibitory concentration (IC50) worked out at 4900 nM in the assay listed under Rattus norvegicus [5] and 960 nM in assay [3].
For the molecule `COC(=O)C1C(OC(=O)Nc2ccc(N=[N+]=[N-])cc2)C[C@H]2CCC1N2C` (some centres undefined), the Control in assay [1] is 32.5%; in assay [4], 86.3%. The figures for the IC50 (in the assay listed under Rattus norvegicus [2]; in assay [3]) were 1180 nM and 1000 nM, respectively.
With `COC(=O)[C@@H]1C2CC[C@@H](C[C@@H]1OC(=O)c1ccccc1)N2C` (single isomer, unassigned) [COCAINE], the Control in assay [1] came to 74.1%; in assay [4], 138%. This molecule also displayed an IC50 in the assay listed under Rattus norvegicus [2] of 210 nM.
As for `COC(=O)C1C(OC(=O)Nc2cccc(N=[N+]=[N-])c2)C[C@H]2CCC1N2C` (some centres undefined), the Control in assay [1] came to 39.1%; in assay [4], 102%. Also, the IC50 was determined as 3900 nM in the assay filed under Rattus norvegicus [2] and 630 nM in assay [3].
